Assay results collected from several papers.
Each line is one published result; the experiments were not run side by side.
Target: Tyrosine-protein kinase Srms (SRMS, Homo sapiens, UniProt Q9H3Y6)

SMILES | effect on | mode | method | concentration | endpoint | result
O=C1Nc2ccc(Cl)cc2C1=Cc1cc(Cl)c(O)c(Cl)c1 | cell-free assay |  |  | 0.5 µM | remaining signal | 86.3%
CN1CC(Oc2cnc(C#N)cc2-c2ccn3nc(NC(=O)C4CC4)cc3c2)C1 | enzyme activity | inhibitor |  | 1 µM | inhibition | 4%
C[C@H](c1ccnc(Nc2nc3ccc(-c4cc(N(C)C)ncn4)cc3[nH]2)c1)N1CCN(C(=O)CC(F)(F)F)CC1 | cell-free assay |  | competition with immobilised ligand | 0.1 µM | remaining binding | 97%
CC(C)(C)c1nc(-c2cccc(NS(=O)(=O)c3c(F)cccc3F)c2F)c(-c2ccnc(N)n2)s1 | enzyme activity | inhibitor | radiometric | 1 µM | remaining activity | 10%
O=C(Nc1ccc(Oc2ccc(F)cc2)cc1)N1CCc2ncccc2[C@H]1c1ccc(F)cc1 | cell-free assay |  | competition with immobilised ligand | 1 µM | remaining binding | 94%
O=C(Nc1cnn(-c2csc(C(=O)NC3COC3)c2)c1)Nc1ccccc1Cl | enzyme activity | inhibitor |  | 5 µM | remaining activity | 99.8%
CC(C)(O)[C@H]1CC[C@H](Nc2ccc3ncc(-c4cccc(C(F)(F)F)c4)n3n2)CC1 | enzyme activity | inhibitor |  | 1 µM | remaining activity | 96.5%
COc1cc2ncnc(Nc3ccc(Oc4ccccc4)c(C)c3C)c2cc1OC | enzyme activity | inhibitor |  | 1 µM | inhibition | 24%
FC(F)(F)c1ccc2c(c1)nc(-c1cccnc1)n2C1CC1 | cell-free assay |  | competition with immobilised ligand | 1 µM | remaining binding | 95%
C[S+]([O-])c1ccc(-c2nc(-c3ccncc3)c(-c3ccc(F)cc3)[nH]2)cc1 (stereo not shown) | cell-free assay |  |  | 0.5 µM | remaining signal | 102%
Cc1ccc(C(=O)Nc2ccc(CN3CCN(C)CC3)c(C(F)(F)F)c2)cc1C#Cc1cnc2cccnn12 | enzyme activity | inhibitor |  | 23.5 nM | remaining activity | 40%
CC/C(=N\NC(=O)NCc1cccc(O)c1)c1ccc(O)c(C)c1O | enzyme activity | inhibitor |  | 0.1 µM | inhibition | 1.1%
Cc1ccc(C(=O)NCc2ccsc2)cc1C#Cc1cn(C(C)C)c2ncnc(N)c12 | enzyme activity | inhibitor |  | 1 µM | activity vs control | 31%
